Results as given in ChEMBL document CHEMBL4513216, “Probing the Open Global Health Chemical Diversity Library for Multistage-Active Starting Points for Next-Generation Antimalarials” (ACS Infect Dis, 2020).

Assay: Toxicity liver stage against HepG2, at 10uM
Type: cell-based
Set-up: test concentration 10 uM, cell line HepG2-A16-CD81EGFP
Details: human, HepG2-A16-CD81EGFP cells; read-out: INHIBITION
In short: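 Uninfected HepG2-A16-CD81EGFP cells, 3 × 10^3 per well, 1536-well, plated on prespotted compound at 10 μM final, parasite-free screening media added to match infected plates; puromycin 10 μM positive, DMSO 0.5% negative; run in parallel with 48 h PbLuc assay at 37 °C, 5% CO2; viability by CellTiter-Glo luminescence, normalized to controls.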

| Structure (SMILES) | cytotoxicity at 10 µM [%] |
| --- | --- |
| Cc1nc(SCC(=O)Nc2ccc(C(N)=O)cc2)c(C#N)c(C)c1C | -5.28 |
| Cc1nc(-c2ccc(S(=O)(=O)N3CCC4(CC3)OCCO4)cc2)co1 | 1.69 |
| Cc1nnc(SCC(=O)c2cc3c(cc2Cl)NC(=O)C3)s1 | 5.42 |
| COCC(=O)Nc1ccccc1-c1ccc(=O)n(C)n1 | 4.51 |
| CN(C)C(=O)CN1C[C@H]2CCN(C(=O)C3CCCO3)CC[C@H]2S1(=O)=O (some centres undefined) | 20.6 |
| c1cc(CN2C[C@@H]3OCCN(CC4CCCO4)[C@@H]3C2)co1 (some centres undefined) | 4.8 |
| Cc1ccc(C(=O)N2C[C@@H]3CN(S(C)(=O)=O)CCO[C@@H]3C2)s1 | -4.75 |
| Cc1ccc(CN2Cc3ccnn3CC(COCc3cccnc3)C2)o1 (centres undefined) | -143 |
| CC(C)NC(=O)N1CCC2(CC(=O)N(c3ccsc3)C2)C1 (centres undefined) | -7.99 |
| O=C(NCC1CC1)C1CN(C(=O)Cc2cccs2)CC12CCOCC2 (centres undefined) | 4.76 |
| C[C@H]1CN(Cc2cnn(C)c2)C[C@@]12CCN(Cc1cccnc1)C2=O | 8.99 |
| O=C([C@H]1CCCO1)N1CCc2ncnc(NC3CC3)c2CC1 | -12.6 |
| Cn1c(=O)n(C)c2nc(Cl)c(CC(=O)c3ccc(F)cc3)n2c1=O | 6.28 |
| CC(=O)Nc1nc(C2CCN(C(=O)c3cncs3)CC2)cs1 | -8.91 |
| CC(=O)N1CCCC1c1nc(C)cc(-c2ccc(F)cc2)n1 (centres undefined) | 9.88 |
| Cc1c[nH]nc1C1CCCCN1C(=O)CNS(C)(=O)=O (centres undefined) | -9.19 |
| CNc1cncc(C2CCCN2Cc2ccnc(C)n2)n1 (centres undefined) | -11.4 |
| Cc1nc2ccc(C(=O)N3CCn4c(nnc4C4CC4)C3)cc2nc1C | -3.22 |
| Cc1noc(C)c1C(=O)N1CCC(c2[nH]ncc2S(C)(=O)=O)C1 (centres undefined) | -9.83 |
| CCCn1cc(C(=O)N2CCOC(c3nc(-c4cccs4)no3)C2)cn1 (centres undefined) | -4.22 |
| COc1ccc(CN(C)CC2(O)CCN(C(=O)c3cccn3C)C2)cc1 (centres undefined) | 5.4 |
| CC(CN1CCCC1=O)NC(=O)NCc1ccccc1-n1cccn1 (centres undefined) | 3.33 |
| Cc1cc(C)cc(OCCN(C)C2CCOC2=O)c1 (centres undefined) | -143 |
| CCN1CCN(C(=O)C2CCOC2)c2ccccc21 (centres undefined) | 2.54 |
| c1ccc2oc(N3CCC(c4nncn4C4CC4)CC3)nc2c1 | 12.7 |
| Cc1ccc(OCC(C)NS(=O)(=O)Cc2ccon2)cc1 (centres undefined) | -4.84 |
| Cc1cc(C2CCCN2C(=O)NCc2ccccn2)on1 (centres undefined) | 1.47 |

| Structure (SMILES) | cytotoxicity at 10 µM [%] |
| --- | --- |
| CC(C)c1cc(C(=O)N2CCCN(Cc3ccccc3)CC2)n[nH]1 | -5.41 |
| CC(Cn1cccn1)NCC(=O)NC1(C#N)CCCCC1 (centres undefined) | -3.6 |
| CCOC(C)c1noc(CN2CCCNCC2)n1 (centres undefined) | 5.44 |
| CC(C)NC(=O)c1cc(Br)cc(S(=O)(=O)N2CCOCC2)c1F | 6.17 |
| CCCC1SCCN1C(=O)c1ccc(-n2ncc(C#N)c2N)cc1 (centres undefined) | 9.15 |
| Cc1nc(C)c(CCNC(Cc2ccncc2)C(F)(F)F)s1 (centres undefined) | -4.96 |
| CN(C)C(=O)CN1CCc2ncnc(C3CC3)c2CC1 | -94.1 |
| Cn1cc(C2COC3(CCN(C(=O)Cc4ccccc4)CC3)C2)cn1 (centres undefined) | -108 |
| CN1CC[C@]2(CN(S(C)(=O)=O)C[C@H]2c2ccccc2)C1=O | -120 |
| CCOCc1cnc2n1CCN(C(=O)c1ccoc1C)C2C (centres undefined) | -98.3 |
| CC(C)CN1C(=O)CO[C@@H]2CN(C(=O)C3CCOC3)C[C@H]21 (some centres undefined) | -70.3 |
| O=C(c1ccsc1)N1CCN2C[C@H](OCc3ccccn3)C[C@H]2C1 | -71.8 |
| CC(=O)N1CC[C@@H]2CN(C(=O)c3ccco3)CCO[C@@H]2C1 | 2.93 |
| c1cnc(OCc2nnc3n2CCN(CC2CC2)C3)nc1 | -1.93 |
| CCNc1nc(-c2cccnc2)c(-c2ccnc(N3CCCC3)n2)s1 | -5.14 |
| CCn1ncc2c1NC(=O)CC2c1cnc(NCc2ccccc2)nc1 (centres undefined) | -6.27 |
| O=C([C@@H]1CCCO1)N1CCC(Cn2cc(-c3ccsc3)nn2)CC1 | 3.43 |
| CCN(C(C)=O)C1CCN(c2nccc(CCC(F)(F)F)n2)C1 (centres undefined) | -4.39 |
| CCC[C@H]1CN(Cc2cscn2)C[C@@H]1NC(=O)C1(COC)CCC1 | -5.69 |
| CCSc1ncc(-c2cc(C3CCC3)nc(N)c2C#N)cn1 | 6.67 |
| Cc1ccc(C(=O)N2CCSCC2)cc1N1CCNC1=O | -6.33 |
| CC(CCn1cccn1)Nc1ccc(-c2nccn2C)nn1 (centres undefined) | 1.39 |
| CN1CCC(Cc2nc(-c3cnccn3)n(C3CCS(=O)(=O)C3)n2)CC1 (centres undefined) | -2.64 |
| O=C(NC1CCCCC1)[C@H]1CNC[C@@H](COc2cccnc2)C1 | -8.98 |
| CN(Cc1n[nH]c2c1CCCC2)C(=O)c1cccc(CCC(C)(C)O)c1 | -3.87 |
| COc1ccccc1N1CCN(C(=O)CCCS(N)(=O)=O)C(C)C1 (centres undefined) | 6.15 |
| Cc1cccnc1NCCNC(=O)C1CCN(Cc2ccco2)CC1 | -2.51 |

| Structure (SMILES) | cytotoxicity at 10 µM [%] |
| --- | --- |
| Cc1nc(O)cc(C2CCCN(Cc3c(Cl)cncc3Cl)C2)n1 (centres undefined) | -5.4 |
| c1coc(-c2nc3c(c(NCc4n[nH]c5c4CCC5)n2)CCNCC3)c1 | -3.36 |
| CCc1[nH]c2c(CNC(=O)C3CCS(=O)(=O)CC3)cc(C)cc2c1C | 1.87 |
| Cc1ccc(CN2CCC(n3cc(C(O)c4ccccc4)nn3)CC2)o1 (centres undefined) | 2.11 |
| N#CC1CCCN(c2nc(-c3ccccc3)nc3c2CCNCC3)C1 (centres undefined) | -0.468 |
| CN(C)C(C(=O)N1CCC(N2CCSCC2)CC1)c1ccccc1F (centres undefined) | 9.22 |
| Cc1nn(CC(C)C)c(N(C)C)c1CNCc1ccc2c(c1)OCO2 | -1.05 |
| CCN(c1ccc(C(=O)N2CCCC2c2cnn(C)c2)cn1)C(C)C (centres undefined) | -0.607 |
| CNC(=O)NC(=O)CN1CCN(c2ccc(C(=O)OC)cc2)CC1C (centres undefined) | -1.98 |
| COCC(c1cccc(C(F)(F)F)c1)N(C)C(=O)c1ccco1 (centres undefined) | -9.07 |
| Cc1ccc(-c2noc(CN3CCOC(Cn4cccn4)C3)n2)cc1 (centres undefined) | -5.98 |
| Cc1nc(C)n(CC2CCCN(CCOc3cccc(F)c3)C2)n1 (centres undefined) | -3.18 |
| O=C(CC1CC1)N1CCC2(CC1)CN(Cc1cccnc1)C(=O)CO2 | 3.59 |
| CNC(=O)N1CCC2(CC1)c1ncc(C)n1CCN2C | 5.22 |
| CCS(=O)(=O)N1CCC2(C1)C(=O)N(C)CCN2Cc1ccncc1 (centres undefined) | -4.78 |
| CCc1ccc(CN2Cc3nccn3CC(CN3CCOCC3)C2)o1 (centres undefined) | -87.9 |
| CCS(=O)(=O)N1Cc2nnn(C)c2C(COCCN(C)C)C1 (centres undefined) | 1.55 |
| Cc1nc(COC[C@@H]2CCC[C@@]23CN(C)CCO3)cs1 | -88.9 |
| CC(C)CCN1CCc2c(C(=O)N(C)Cc3ccccn3)nn(C)c2C1 | -0.449 |
| Cc1noc(C)c1CN1Cc2cn(C)nc2C(COCC2CC2)C1 (centres undefined) | -73 |
| COCCN1CCC2(CC1)CC(N1CCOCC1)c1ccc(C)cc12 (centres undefined) | -106 |
| Cc1ccc(N2CCO[C@H]3CN(Cc4cc(C)on4)CC[C@H]3C2=O)cn1 | -72.2 |
| COc1ccc(CN2C[C@H](N3CCCC3=O)[C@@H]3OCCC[C@@H]32)cc1 | 9.51 |
| Fc1cnc(N2CCOC3(CCN(Cc4cccs4)CC3)C2)nc1 | 0.73 |
| COc1ccc(CN(C)CC(O)COCc2ccccc2Cl)c(OC)c1 (centres undefined) | 18.8 |
